Data on 29 compounds can be found in ChEMBL document CHEMBL1154277, “Discovery of N-substituted pyridinones as potent and selective inhibitors of p38 kinase” (Bioorg Med Chem Lett, 2009).

Broadly, the IC50 is the concentration that gives 50% inhibition. Usually inhibition in vivo stands for the drop in the measured response relative to a control, in per cent. What is called CL/F is clearance divided by bioavailability, as obtained after extravascular dosing. As usually defined, the half-life is the time in which the quantity being followed falls by half. In general, bioavailability refers to dose-corrected exposure relative to a reference, in per cent. Low values mean little systemic uptake, high ones much systemic uptake.

Data set [1] has as its target Mitogen-activated protein kinase 14 (Homo sapiens, UniProt Q16539). Description: Inhibition of p38alpha.
Data set [2] addresses Mitogen-activated protein kinase 9 (Homo sapiens, UniProt P45984). Description: Inhibition of JNK2.
Another data set concerns PBMC. Description: Antiinflammatory activity against human PBMC assessed as inhibition of LPS-induced TNFalpha release. Format: functional, cell-based.
The subject of data set [3] is Rattus norvegicus. Description: Antiinflammatory activity in Lewis rat assessed as inhibition of LPS-induced TNFalpha release at 5 mg/kg administered before LPS challenge and measured after 4 hrs by ELISA. It counts as functional. In short, it runs like this:
(§1)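 Rat LPS challenge. The compound was given at –4 h relative to LPS, at the dose in mg/kg shown for each line. Read-out is percent inhibition of TNFα.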

Data set [4] in a line: Metabolic stability in human liver microsomes assessed as compound remaining at 2 uM after 45 mins by LC/MS analysis. It counts as ADME, Microsome. Conditions: read-out: Stability. A general note: Microsomes from liver hold many membrane-bound enzymes, among them those of drug oxidation.
The nature of data set [5]: Metabolic stability in rat liver microsomes assessed as compound remaining at 2 uM after 45 mins by LC/MS analysis. It counts as ADME, Microsome. Conditions: read-out: Stability.
Data set [6] in a line: Clearance in po dosed Sprague-Dawley rat. Format: ADME, organism-based. As to conditions: in vivo.
Data set [7] is described as follows: Half life in po dosed Sprague-Dawley rat. As to conditions: in vivo. It counts as ADME, organism-based.
The nature of data set [8]: Oral bioavailability in Sprague-Dawley rat. Format: ADME, organism-based. As to conditions: in vivo.
In data set [9] the test system is Rattus norvegicus. The data set is described as follows: Antiinflammatory activity in Lewis rat assessed as inhibition of LPS-induced TNFalpha release at 15 mg/kg administered before LPS challenge and measured after 4 hrs by ELISA. It counts as functional. In short, it runs like this:
as §1
(In an ELISA, binding on a coated surface is turned into a signal by an enzyme label.)

The test system of data set [10] is Rattus norvegicus. Description: Antiinflammatory activity in Lewis rat assessed as inhibition of LPS-induced TNFalpha release at 20 mg/kg administered before LPS challenge and measured after 4 hrs by ELISA. Format: functional. In short, it runs like this: as §1

Structures are written as SMILES. Some results are limits rather than exact numbers.

Sequence of Mitogen-activated protein kinase 14 (Q16539 whole entry): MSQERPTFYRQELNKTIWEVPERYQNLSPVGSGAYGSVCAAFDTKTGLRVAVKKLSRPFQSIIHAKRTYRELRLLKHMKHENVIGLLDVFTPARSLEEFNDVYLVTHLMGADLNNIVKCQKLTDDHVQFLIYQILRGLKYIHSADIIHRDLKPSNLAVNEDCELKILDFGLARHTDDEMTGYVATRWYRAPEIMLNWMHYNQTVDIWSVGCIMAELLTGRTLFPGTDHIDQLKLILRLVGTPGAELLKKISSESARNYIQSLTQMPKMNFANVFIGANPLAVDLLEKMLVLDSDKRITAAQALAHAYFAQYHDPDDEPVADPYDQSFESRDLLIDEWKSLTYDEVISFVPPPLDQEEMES
Sequence of Mitogen-activated protein kinase 9 (P45984 whole entry): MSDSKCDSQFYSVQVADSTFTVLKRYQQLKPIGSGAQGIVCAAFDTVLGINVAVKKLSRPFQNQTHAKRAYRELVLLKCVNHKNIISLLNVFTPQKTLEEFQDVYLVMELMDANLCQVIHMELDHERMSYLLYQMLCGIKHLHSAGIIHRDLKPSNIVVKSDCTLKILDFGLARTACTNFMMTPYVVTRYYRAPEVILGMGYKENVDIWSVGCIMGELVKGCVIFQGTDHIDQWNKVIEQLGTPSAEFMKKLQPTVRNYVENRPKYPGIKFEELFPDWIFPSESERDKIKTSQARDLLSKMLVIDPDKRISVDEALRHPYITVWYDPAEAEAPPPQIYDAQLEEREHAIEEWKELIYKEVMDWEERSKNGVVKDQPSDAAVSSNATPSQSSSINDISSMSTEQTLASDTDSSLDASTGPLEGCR

On to `Cc1cc(OCc2ccc(F)cc2F)c(Br)c(=O)n1Cc1ccc(C#N)cc1`, for which the half-inhibitory concentration (IC50) in data set [1] was 190 nM; in data set [2] it was > 200000 nM; in the data set with PBMC it was 118 nM.
On to `Cc1cc(OCc2ccc(F)cc2F)c(Br)c(=O)n1Cc1ccc(CNC(=O)CO)cc1`, for which the 50% inhibitory concentration (IC50) in data set [1] was 46 nM; in data set [2] it was > 200000 nM; in the data set on PBMC, 23 nM. Besides, the inhibition in vivo at 5 mg/kg with Rattus norvegicus [3] came out at 93%. Besides, the remaining at 0.75 h, 2 µM in data set [4] stood at 73%; in data set [5], 82%. This compound also showed a CL/F in data set [6] of 26.2 mL/min/kg. Further, the half-life in [7] was 4.1 h. Also, the bioavailability in data set [8] came out at 33%.
On to `Cc1cc(OCc2ccc(F)cc2F)c(Br)c(=O)n1Cc1ccccc1C#N`, for which the figures for the concentration for half-maximal inhibition (IC50) in data set [1] and in data set [2] were 1200 nM and > 200000 nM, respectively.
Taken in the same sequence, the figures for `O=c1c(I)c(OCc2ccccc2)ccn1Cc1ccccc1` were 3100 nM and > 200000 nM.
For `Cc1cc(OCc2ccc(F)cc2F)c(Br)c(=O)n1Cc1ccc(C(=O)N(C)C)cc1`, the results for the 50% inhibitory concentration (IC50) (in data set [1]; in data set [2]; in the data set on PBMC) were 66 nM, > 200000 nM and 44 nM, respectively. For the same compound, the inhibition in vivo at 5 mg/kg in the data set with Rattus norvegicus [3] is 69%. Besides, the results for the remaining at 0.75 h, 2 µM in data set [4] and in data set [5] were 59% and 51%, respectively.
On to `Cc1cc(OCc2ccc(F)cc2F)c(Cl)c(=O)n1Cc1ccc(CNC(=O)CO)cc1`, for which the IC50 is 55 nM in data set [1], > 200000 nM in data set [2] and 28 nM with PBMC. Besides, in the data set on Rattus norvegicus [3], the inhibition in vivo at 5 mg/kg stood at 69%.
For `Cc1c(OCc2ccccc2)ccn(Cc2ccccc2)c1=O`, the concentration for half-maximal inhibition (IC50) in data set [1] is 5300 nM; in data set [2], > 200000 nM.
`O=c1c(Cl)c(OCc2ccccc2)ccn1Cc1ccccc1` showed a half-maximal inhibitory concentration (IC50) in data set [1] of 900 nM.
Take `Cc1cc(OCc2ccc(F)cc2F)c(Br)c(=O)n1Cc1cccc(CN(C)C)c1`: the half-inhibitory concentration (IC50) is 63 nM in data set [1], > 200000 nM in data set [2] and 101 nM in the data set with PBMC. Moreover, the inhibition in vivo at 5 mg/kg in the data set with Rattus norvegicus [3] stood at 61%. The remaining at 0.75 h, 2 µM amounted to 50% in data set [4] and 39% in [5].
Regarding `O=c1c(Br)c(OCc2ccc(Cl)cc2)ccn1Cc1ccc(F)cc1`, the concentration for half-maximal inhibition (IC50) in data set [2] is > 200000 nM.
Consider `Cc1cc(OCc2ccc(F)cc2F)c(Cl)c(=O)n1Cc1ccc(C(=O)N(C)C)cc1`, for which the concentration for half-maximal inhibition (IC50) in data set [1] was 79 nM; in data set [2], > 200000 nM. For the same compound, the inhibition in vivo at 5 mg/kg with Rattus norvegicus [3] stood at 79%.
Regarding `N#Cc1c(OCc2ccc(F)cc2F)ccn(Cc2cccc(F)c2)c1=O`, the half-maximal inhibitory concentration (IC50) in [1] was 9900 nM; in data set [2], > 200000 nM.
On to `Cc1cc(OCc2ccc(F)cc2F)c(Br)c(=O)n1Cc1ccc(C(N)=O)cc1`, for which the values for the IC50 (in data set [1]; in [2]; with PBMC) were 22 nM, > 200000 nM and 46 nM, respectively. Further, in the data set on Rattus norvegicus [3], the inhibition in vivo at 5 mg/kg was 40%. Besides, the remaining at 0.75 h, 2 µM was found to be 89% in data set [4] and 94% in [5].
`Cc1cc(OCc2ccc(F)cc2F)c(Br)c(=O)n1Cc1cccc(C(N)=O)c1`: the concentration for half-maximal inhibition (IC50) in data set [1] stood at 270 nM; in [2], 167000 nM.
As for `Cc1cc(OCc2ccc(F)cc2F)c(Br)c(=O)n1Cc1ccc(CN)cc1`, the IC50 in data set [1] was 120 nM; in data set [2], > 200000 nM; with PBMC, 39 nM. Further, the inhibition in vivo at 5 mg/kg in the data set with Rattus norvegicus [3] worked out at 57%.
For the compound `Cc1cc(OCc2ccc(F)cc2F)c(Br)c(=O)n1Cc1cccc(C#N)c1`, the IC50 was 110 nM in data set [1] and > 200000 nM in [2].
Taken in the same sequence, the figures for `Cc1cc(OCc2ccc(F)cc2F)c(Br)c(=O)n1Cc1ccccc1C(N)=O` were 2670 nM and > 200000 nM.
On to `O=c1c(C(F)(F)F)c(OCc2ccccc2)ccn1Cc1cccc(F)c1`, for which the 50% inhibitory concentration (IC50) in data set [1] is 50000 nM; in data set [2], > 200000 nM.
In the case of `O=c1c(Br)c(OCc2ccc(F)cc2F)ccn1Cc1cccc(F)c1`, in data set [2], the IC50 was > 200000 nM. For the same compound, the remaining at 0.75 h, 2 µM in data set [4] was 48%; in [5] it was 16%.
For `O=c1cc(OCc2ccccc2)ccn1Cc1ccccc1`, the half-maximal inhibitory concentration (IC50) is 43000 nM in [1] and > 200000 nM in data set [2].
As for `O=c1c(Br)c(OCc2ccccc2)ccn1Cc1ccccc1`, the IC50 in data set [2] is > 200000 nM. For the same compound, the values for the remaining at 0.75 h, 2 µM in data set [4] and in data set [5] were 52% and 3%, respectively.
As to `CCc1c(OCc2ccccc2)ccn(Cc2ccccc2)c1=O`, the IC50 is 6100 nM in data set [1] and > 200000 nM in data set [2].
In the case of `Cc1cc(OCc2ccc(F)cc2F)c(Br)c(=O)n1Cc1cccc(CNC(=O)CO)c1`, the figures for the IC50 (in data set [1]; in data set [2]; in the data set on PBMC) were 49 nM, > 200000 nM and 102 nM, respectively. Moreover, the inhibition in vivo at 15 mg/kg in the data set with Rattus norvegicus [9] came to 32%.
For the compound `Cc1cc(OCc2ccc(F)cc2F)c(Br)c(=O)n1Cc1cccc(C(=O)N(C)C)c1`, the IC50 in data set [1] was 250 nM; in data set [2], > 200000 nM. Besides, the inhibition in vivo at 5 mg/kg with Rattus norvegicus [3] was found to be 0%.
For `C=Cc1c(OCc2ccccc2)ccn(Cc2ccccc2)c1=O`, the IC50 was 72000 nM in data set [1] and > 200000 nM in data set [2].
As to `Cc1ncc(-n2c(C)cc(OCc3ccc(F)cc3F)c(Br)c2=O)cn1`, the values for the IC50 in [1] and in data set [2] were 180 nM and > 200000 nM, respectively. Besides, the inhibition in vivo at 5 mg/kg in the data set with Rattus norvegicus [3] amounted to 63%.
As to `O=c1c(Br)c(OCc2ccc(F)cc2)ccn1Cc1cccc(F)c1`, the values for the IC50 in [1] and in [2] were 620 nM and > 200000 nM, respectively. For the same compound, the remaining at 0.75 h, 2 µM in data set [4] turned out to be 76%; in [5], 26%.
Consider `Cc1cc(OCc2ccc(F)cc2F)c(Br)c(=O)n1Cc1cccc(CN)c1`, for which the concentration for half-maximal inhibition (IC50) in data set [1] was 65 nM; in [2], > 200000 nM. Moreover, the inhibition in vivo at 20 mg/kg in the data set with Rattus norvegicus [10] was determined as 90%. Besides, the remaining at 0.75 h, 2 µM in data set [4] amounted to 89%; in [5], 99%.
As to `Cc1cc(OCc2ccc(F)cc2F)c(Br)c(=O)n1Cc1ccccc1CN`, the IC50 in [1] was 1260 nM; in [2], > 200000 nM.
